ChEMBL document CHEMBL3352483, “Synthesis, structure-activity relationships and biological evaluation of barbigerone analogues as anti-proliferative and anti-angiogenesis agents” (Bioorg Med Chem Lett, 2014)

Experiments:
Assay type in all cases: functional, cell-based
[1] = Antiproliferative activity against human HCT116 cells after 24 hrs by MTT assay; settings: HCT-116, 24 h
Summary of the method: (§1)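 MTT proliferation assay on HUVECs and on HepG2, A375, U251, B16 and HCT116 cells. Results reported as IC50.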

[2] = system: B16; assay: Antiproliferative activity against mouse B16 cells after 24 hrs by MTT assay; settings: B16, 24 h; summary of the method: as §1
[3] = system: HepG2; assay: Antiproliferative activity against human HepG2 cells after 24 hrs by MTT assay; settings: HepG2, 24 h; summary of the method: as §1
[4] = system: HUVEC; assay: Antiproliferative activity against HUVEC after 24 hrs by MTT assay; settings: Homo sapiens; summary of the method: as §1
[5] = system: U-251; assay: Antiproliferative activity against human U251 cells after 24 hrs by MTT assay; settings: U-251, 24 h; summary of the method: as §1
[6] = system: A-375; assay: Antiproliferative activity against human A375 cells after 24 hrs by MTT assay; settings: A-375, 24 h; summary of the method: as §1

Compound | IC50 [1] [µM] | IC50 [2] [µM] | IC50 [3] [µM] | IC50 [4] [µM] | IC50 [5] [µM] | IC50 [6] [µM]
C=CCOc1ccc2c(=O)c(-c3cc(OC)c(OC)cc3OC)coc2c1 | 6.6 | 5.1 | 3.45 | > 10 | 5.9 | 4.75
CC1(C)C=Cc2c(ccc3c(=O)c(-c4ccc(Cl)c(C(F)(F)F)c4)coc23)O1 | > 10 | > 10 | > 10 | > 10 | > 10 | > 10
COc1cccc(C(=O)Oc2ccc3c(=O)c(-c4cc(OC)c(OC)cc4OC)coc3c2)c1 | > 10 | > 10 | > 10 | > 10 | > 10 | > 10
COc1cccc(-c2coc3c4c(ccc3c2=O)OC(C)(C)C=C4)c1 | > 10 | > 10 | > 10 | > 10 | > 10 | > 10
COc1cc(OC)cc(-c2coc3c4c(ccc3c2=O)OC(C)(C)C=C4)c1 | > 10 | > 10 | > 10 | > 10 | > 10 | > 10
CC1(C)C=Cc2c(ccc3c(=O)c(-c4ccc(C(F)(F)F)cc4Cl)coc23)O1 | 3.8 | 3.55 | > 10 | > 10 | 2.5 | 8.9
CC1(C)C=Cc2c(ccc3c(=O)c(-c4ccc(O)cc4)coc23)O1 | > 10 | > 10 | > 10 | > 10 | > 10 | > 10
CC(=O)c1ccc(-c2coc3c4c(ccc3c2=O)OC(C)(C)C=C4)cc1 | > 10 | > 10 | > 10 | > 10 | > 10 | > 10
COc1cc(OC)c(-c2coc3cc(OCc4ccccc4)ccc3c2=O)cc1OC | 2.28 | 2.33 | 1.32 | 9.75 | 6.75 | 1.64
COc1cc(OC)c(-c2coc3cc(OC(=O)Cc4cccc(C(F)(F)F)c4)ccc3c2=O)cc1OC | > 10 | > 10 | > 10 | > 10 | > 10 | > 10
CCOc1ccc(-c2coc3c4c(ccc3c2=O)OC(C)(C)C=C4)cc1 | > 10 | > 10 | > 10 | > 10 | > 10 | > 10
COc1ccc(-c2coc3c4c(ccc3c2=O)OC(C)(C)C=C4)cc1 | > 10 | > 10 | > 10 | > 10 | > 10 | > 10
CC1(C)C=Cc2c(ccc3c(=O)c(-c4ccc(C=O)cc4)coc23)O1 | > 10 | > 10 | > 10 | > 10 | > 10 | > 10
COc1cccc(-c2coc3c4c(ccc3c2=O)OC(C)(C)C=C4)c1F | > 10 | > 10 | > 10 | > 10 | > 10 | > 10
CC1(C)C=Cc2c(ccc3c(=O)c(-c4ccc(C(F)(F)F)cc4)coc23)O1 | 7 | 1.91 | > 10 | > 10 | 5.85 | 7.25
COc1cc(OC)c(-c2coc3cc(OCc4cccc(F)c4)ccc3c2=O)cc1OC | 4.92 | 2.44 | 1.23 | 5.3 | 3.51 | 1.3
CC1(C)C=Cc2c(ccc3c(=O)c(-c4cccc(C=O)c4)coc23)O1 | > 10 | > 10 | > 10 | > 10 | > 10 | > 10
COc1cc(OC)c(-c2coc3cc(OCc4ccccc4F)ccc3c2=O)cc1OC | 2.9 | 1.61 | 1.28 | 4.3 | 2.89 | 2.1
COc1ccc(-c2coc3c4c(ccc3c2=O)OC(C)(C)C=C4)c(OC)c1OC | > 10 | > 10 | > 10 | > 10 | > 10 | > 10
COc1cc(OC)c(-c2coc3cc(OCc4ccccc4C(F)(F)F)ccc3c2=O)cc1OC | 4.76 | 8.55 | 6.55 | > 10 | > 10 | > 10
COc1cc(OC)c(-c2coc3cc(OCc4cccc(Br)c4)ccc3c2=O)cc1OC | 1.2 | 4.4 | 0.87 | > 10 | > 10 | 1.12
COc1cc(OC)c(-c2coc3cc(OCc4ccccc4Br)ccc3c2=O)cc1OC | 4.55 | 8.9 | 2.18 | > 10 | > 10 | 2.85

Compound | IC50 [1] [µM] | IC50 [2] [µM] | IC50 [3] [µM] | IC50 [4] [µM] | IC50 [5] [µM] | IC50 [6] [µM]
COc1cc(OC)c(-c2coc3cc(OCc4ccccc4Cl)ccc3c2=O)cc1OC | 2.45 | 4.18 | 1.69 | > 10 | > 10 | 2.02
COc1ccc(-c2coc3c4c(ccc3c2=O)OC(C)(C)C=C4)cc1OC | > 10 | > 10 | > 10 | > 10 | > 10 | > 10
CC1(C)C=Cc2c(ccc3c(=O)c(-c4ccc5c(c4)OCCO5)coc23)O1 | > 10 | > 10 | > 10 | > 10 | > 10 | > 10
COc1cc(OC)c(-c2coc3cc(OCc4cccc(Cl)c4)ccc3c2=O)cc1OC | 1.33 | 2.28 | 0.75 | > 10 | > 10 | 0.98
COc1cc(OC)c(-c2coc3cc(OCc4ccccc4C)ccc3c2=O)cc1OC | 2.9 | 2.15 | 1.86 | 4.83 | 2 | 1.36
COc1cc(-c2coc3c4c(ccc3c2=O)OC(C)(C)C=C4)cc(OC)c1OC | > 10 | > 10 | > 10 | > 10 | > 10 | > 10
CC1(C)C=Cc2c(ccc3c(=O)c(-c4ccc5c(c4)OCO5)coc23)O1 | > 10 | > 10 | > 10 | > 10 | > 10 | > 10
COc1cc(OC)c(-c2coc3cc(OCc4ccc(C#N)cc4)ccc3c2=O)cc1OC | 4.22 | 7 | 4.23 |  | 6.18 | 1.55
CC1(C)C=Cc2c(ccc3c(=O)c(-c4ccc(C#N)cc4)coc23)O1 | > 10 | > 10 | > 10 | > 10 | > 10 | > 10
COc1ccc(OC)c(-c2coc3c4c(ccc3c2=O)OC(C)(C)C=C4)c1 | > 10 | > 10 | > 10 | > 10 | > 10 | > 10
COc1cc(OC)c(-c2coc3cc(OCc4cccc(C(F)(F)F)c4)ccc3c2=O)cc1OC | 3.4 | > 10 | 0.61 | > 10 | > 10 | 1.14
COc1ccccc1-c1coc2c3c(ccc2c1=O)OC(C)(C)C=C3 | > 10 | > 10 | > 10 | > 10 | > 10 | > 10
COc1cc(OC)c(-c2coc3cc(OCc4ccc([N+](=O)[O-])cc4)ccc3c2=O)cc1OC | > 10 | > 10 | 2.5 | > 10 | 9.4 | > 10
COc1cc(OC)c(-c2coc3cc(OCc4ccc(F)cc4)ccc3c2=O)cc1OC | 0.95 | 1.12 | 1 | > 10 | 3.2 | 1.72
COc1cc(OC)c(-c2coc3cc(OCc4ccc(C(F)(F)F)cc4)ccc3c2=O)cc1OC | 2.44 | 5.4 | 0.89 | > 10 | 3.75 | 2.28
CC1(C)C=Cc2c(ccc3c(=O)c(-c4cccc(C(F)(F)F)c4)coc23)O1 | > 10 | > 10 | > 10 | > 10 | > 10 | > 10
CCOc1ccccc1-c1coc2c3c(ccc2c1=O)OC(C)(C)C=C3 | > 10 | > 10 | > 10 | > 10 | > 10 | > 10
C#CCOc1ccc2c(=O)c(-c3cc(OC)c(OC)cc3OC)coc2c1 | 8.05 | 4.5 | 4.95 | > 10 | 6.45 | 3.68
COc1cc(OC)c(-c2coc3cc(OCc4ccc(Cl)cc4)ccc3c2=O)cc1OC | 4.45 | 2.4 | 0.94 | 4.4 | 0.47 | 1.02
COc1ccc(-c2coc3c4c(ccc3c2=O)OC(C)(C)C=C4)c(OC)c1 | > 10 | > 10 | > 10 | > 10 | > 10 | > 10
COc1cc(OC)c(-c2coc3cc(OCc4ccc(Br)cc4)ccc3c2=O)cc1OC | 1.98 | 1.18 | 1.05 | > 10 |  | 1
COc1ccc2c(=O)c(-c3cc(OC)c(OC)cc3OC)coc2c1 | 9.17 | 5.2 | 2.04 | > 10 | 9.4 | 2.64
